Activity calls are given as the source filed them. The rule behind the calls is not given here.
Key:
DRG neuron [1] = assay: Induction of depolarization of mouse DRG neurons at 10 ug/ml by Fura-2 dye-based fluorescence microscopy; assay type: functional
How it was run: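 Dorsal root ganglion cells were taken from mice, plated in medium with additives and loaded with Fura-2 AM. Intracellular Ca2+ was followed as the read-out while compound was applied at 10 μg/mL. This was followed by 25 mM KCl, with responses compared against control cells in the same well.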

DRG neuron [2] = assay: Increase in Ca2+ uptake in mouse DRG neurons at 10 ug/ml by Fura-2 dye-based fluorescence microscopy in presence of KCl relative to control; assay type: functional
How it was run: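 Mouse DRG cells plated in medium with additives and loaded with the Ca2+ dye Fura-2 AM. Compound applied at 10 μg/mL, then 25 mM KCl added. Ca2+ influx compared with control cells in the same well.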

## CC(=O)Cc1cc2c(c(O)c1C(=O)O)-c1cc3c(c(O)c1CC2)C(=O)c1c(O)cc(O)cc1[C@H]3[C@H]1c2cc(O)cc(O)c2C(=O)c2c1cc1c(c2O)CCc2cc(CC(C)=O)c(C(=O)O)c(O)c2-1 (stereo in doubt; 1a)
DRG neuron [1]
  Activity: inactive
DRG neuron [2]
  Activity: Active

Source: ChEMBL document CHEMBL3352407, “Griseorhodins D-F, neuroactive intermediates and end products of post-PKS tailoring modification in Griseorhodin biosynthesis” (J Nat Prod, 2014)
